Compound activity as filed in PubChem BioAssay.
Sampled rows, rich in hits. Any-hit rate of the full collection: about 3.3%.
ABCB6 inh 2: human ABCB6 transporter inhibition. Q9NP58. K562-ABCB6 porphyrin accumulation, flow cytometry, 1 h; hits give low values. fluorescence ratio to DMSO, % at 10 µM. hit rate 0.19% among 360,000. AID 602162;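 active means fluorescence ratio to DMSO below 75%, the collection mean minus 3 SD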;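 further: signal is porphyrin accumulated inside mitochondria; 100% equals median channel fluorescence of DMSO control wells; lower ratio means ABCB6 inhibition with less porphyrin fluorescence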
Target sequence (Q9NP58 whole entry, looked up): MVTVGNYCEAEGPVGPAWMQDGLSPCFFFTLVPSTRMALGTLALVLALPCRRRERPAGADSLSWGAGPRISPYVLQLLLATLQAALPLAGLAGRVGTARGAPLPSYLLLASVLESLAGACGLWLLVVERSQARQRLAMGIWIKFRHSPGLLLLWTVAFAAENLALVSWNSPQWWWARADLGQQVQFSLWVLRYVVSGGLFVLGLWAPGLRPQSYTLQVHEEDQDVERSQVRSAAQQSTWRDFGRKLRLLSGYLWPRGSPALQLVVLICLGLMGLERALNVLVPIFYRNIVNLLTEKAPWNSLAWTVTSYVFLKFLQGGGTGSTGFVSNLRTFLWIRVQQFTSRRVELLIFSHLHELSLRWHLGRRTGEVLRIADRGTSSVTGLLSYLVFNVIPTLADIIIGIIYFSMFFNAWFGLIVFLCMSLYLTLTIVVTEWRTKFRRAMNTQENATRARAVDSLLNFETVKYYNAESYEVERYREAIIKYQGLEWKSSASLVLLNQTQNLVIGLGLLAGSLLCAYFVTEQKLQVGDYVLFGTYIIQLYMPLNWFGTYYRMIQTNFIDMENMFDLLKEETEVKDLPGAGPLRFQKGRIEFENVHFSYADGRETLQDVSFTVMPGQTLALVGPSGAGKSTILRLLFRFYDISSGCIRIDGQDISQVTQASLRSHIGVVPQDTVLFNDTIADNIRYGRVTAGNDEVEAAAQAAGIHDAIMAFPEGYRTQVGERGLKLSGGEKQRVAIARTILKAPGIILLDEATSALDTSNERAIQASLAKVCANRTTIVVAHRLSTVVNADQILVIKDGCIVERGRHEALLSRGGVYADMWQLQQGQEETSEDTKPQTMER
STAT3 activator: STAT3 signaling activation | U3A cells, IL-6 STAT3-luciferase reporter, luminescence; 100% = signal with IL-6 EC80 alone | activation (% of control), % at 5.6 µM | hit rate 0.91% among 190,000 | AID 871;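 active means activation above the screen-wide mean of compound activation plus 3 SD, cut at about 130% in these data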;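 further: 0% = background luminescence of wells with medium and substrate only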
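System – human U3A cells carrying STAT3-luciferase construct · Probe or stimulus – Interleukin-6, 33 ng/mL · Schedule – compound 1 h, then IL-6 6 h at 37 °C · Signal – luminescence from STAT3-driven luciferase reporter · Evaluation – percent of IL-6-only median luminescence · Benchmarks – IL-6-only high control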
FXN GAA850 act: frataxin GAA850 promoter activation | HEK293 lucGAA850 FXN promoter luciferase reporter, 24 h; percent of 10 µM SAHA response | activation, % at 6 µM | hit rate 0.56% among 360,000;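 active means activation above the average of all compounds screened plus 3 SD, cutoff fixed separately per campaign, cut at about 7.5% in these data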;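 further: 0% = DMSO wells and 100% = 10 µM SAHA wells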
AHR act: human AHR activation. P35869. AHR-responsive luciferase reporter cells, luminescence. activation, % at 5 µM. hit rate 2.5% among 320,000; in the data active means activation above about 47%;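 further: 0% = vehicle wells and 100% = reference agonist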
Numbers without * were called inactive; i = inactive; . = no result shown.

SMILES	ABCB6 inh 2	STAT3 activator	FXN GAA850 act	AHR act
Cc1nc2ccccc2nc1SCC(=O)c1ccccc1	91	120	4	48*
CCN(CC)S(=O)(=O)c1ccc(N2CCCC2)c(NC(=O)Cc2ccc(OC)cc2)c1	96	105	6	3
CCCCCCn1c(N)c(C#N)c2ccc([N+](=O)[O-])cc2c1=O	103	104	1	1
CCN=C1S/C(=C\c2cn(CC(=O)NCc3ccco3)c3ccccc23)C(=O)N1CC	100	.	1	3
C=CCn1c(SCC(=O)NC2CCCCC2)nc2ccccc2c1=O	100	104	-1	0
CC(=O)Nc1ccc2nc(NC(=O)CN3CCOCC3)sc2c1	103	.	-4	13
CCN(CC)C(=O)c1ccc(COc2ccc(Cl)c(C)c2)o1	87	.	4	14
CC(NC(=O)c1ccccc1)C(=O)OCn1nnc2ccccc2c1=O (stereo not given)	81	.	5	1
N#Cc1ccc(-c2ccccc2)nc1SCC(=O)c1cc2ccccc2oc1=O	130	91	-1	55*
CCOc1ccc2oc(C(=O)Nc3ccc(N4CCOCC4)cc3)c(C)c2c1	87	80	-2	-7
C=CCNC(=O)c1cnc(-c2ccccc2)nc1-c1ccccc1	102	.	1	4
CCc1ccc(NC(=S)Nc2ccc3[nH]c(=O)[nH]c3c2)cc1	98	.	4	0
Cc1nn(-c2ccccc2)nc1C(=O)Nc1ccc2[nH]ncc2c1	100	.	4	52*
C/C(=N\Nc1cc(N2CCOCC2)ncn1)c1cccc([N+](=O)[O-])c1	92	106	5	37
COc1ccc(NC(=O)c2oc3ccccc3c2NC(=O)COc2ccccc2OC)c(OC)c1	88	92	-1	23
COc1ccc(CC(=O)NNc2ncnc3c2cnn3-c2ccccc2)cc1	94	103	4	51*
CC(=O)c1cccc(NC(=O)CN(C)S(=O)(=O)c2cccc3nsnc23)c1	99	.	-1	9
COc1ccccc1-c1nn2c(=O)cc(C)nc2s1	99	97	2	62*
O=C(NCc1ccccc1)c1csc(-c2cccnc2)n1	97	.	-3	67*
COc1c2ccoc2cc2oc(=O)ccc12	97	.	0	24
CCOC(=O)/C=C(C)\C=C\c1c[nH]c2ccccc12	97	.	0	53*
COc1ccccc1Cc1c(-c2ccco2)nc2c(C)cc(Br)cn12	103	.	.	.
O=C(Nc1ccccc1)c1cccc2c(Br)cccc12	97	.	1	57*
COc1ccc(-c2nc3ccccn3c2C=O)cc1	100	96	4	55*
CCc1ccc(OCCNC(=O)c2ccccc2SCc2ccccc2)cc1	98	134*	-5	6
SMILES	ABCB6 inh 2	STAT3 activator	FXN GAA850 act	AHR act
COc1cc(OC)cc(C(=O)Nc2cc(NC(=O)c3ccco3)ccc2OC)c1	95	102	-1	55*
COc1ccc(CN2CCC(C)(Oc3ccc(C(C)=O)cc3)C2)c2ccccc12 (stereo not given)	82	.	4	.
COc1ccc(NC(=O)c2ccco2)cc1NC(=O)c1cc2ccccc2o1	92	95	-1	62*
CC(=O)Nc1ccccc1C(=O)C(=O)Nc1ccccc1	99	94	2	12
COc1cccc(C(=O)NNC(=O)c2sccc2-n2cccc2)c1	98	91	0	69*
O=C(NCCO)c1nc(NCCO)c2ccccc2n1	103	103	3	2
Cc1ccc(C(=O)Nc2cccnc2)cc1S(=O)(=O)N1CCCCCC1	97	.	1	77*
O=C1c2ccccc2C(=O)N1CCCCn1c(=O)oc2ccccc21	114	101	2	-1
Cc1ccc2cc(C#N)c(SCC(=O)NCc3ccco3)nc2c1	96	95	0	18
CCCN(CCC)C(=O)NC1CC(=O)N(c2ccc(OC)cc2)C1 (stereo not given)	105	91	-1	5
CC1CN(c2nc3ccccn3c(=O)c2C=O)CC(C)O1 (stereo not given)	99	102	0	2
Clc1ccc(C2=Nn3c(nnc3-c3cc(-c4ccccc4)n[nH]3)SC2)cc1	92	94	1	8
CCc1nc(SCC(=O)NC2CC2)c2c(C)c(C)sc2n1	95	.	2	52*
CC(=O)N1CCN(S(=O)(=O)c2cccc(C(=O)Nc3ccc4c(c3)OCO4)c2)CC1	95	99	1	12
CN(C)c1ccc(C(CNS(=O)(=O)c2ccc(F)c(F)c2)c2c[nH]c3ccccc23)cc1 (stereo not given)	94	112	1	68*
CC(C)Nc1nc(Nc2ccc(C#N)cc2)c2sccc2n1	96	.	0	.
Cc1ccc(Nc2nc(N)nc(CSc3ncccn3)n2)cc1	98	110	6	68*
Clc1ccc2[nH]c3c(NCC4CCCO4)ncnc3c2c1 (stereo not given)	.	85	.	76*
CC1CC(C)CN(S(=O)(=O)c2cc3c(cc2Cl)NC(=O)CO3)C1 (stereo not given)	98	.	3	0
CCCCC(=O)Nc1nc2c(OC)ccc(OC)c2s1	99	85	-1	64*
Clc1ccc(-c2cnc3ccccc3n2)cc1	95	111	5	52*
Nc1ncc(Br)cc1S(=O)(=O)NC1CCCCC1	101	.	2	1
COc1ccc(S(=O)(=O)N2CCCCCC2)cc1NC(=O)CN1C(=O)NC(C)(c2ccccc2)C1=O (stereo not given)	99	.	-1	11
COc1ccc(NC(=O)c2cccnc2)cc1OCC(C)C	101	.	2	51*
Cc1ccccc1-n1c(SCc2ccccn2)nc2n[nH]c(C)c2c1=N	91	85	6	66*
SMILES	ABCB6 inh 2	STAT3 activator	FXN GAA850 act	AHR act
COc1ccc(/C=C/c2cc(C(=O)O)c3ccccc3n2)cc1	98	.	1	-4
CCSc1nnc(NC(=O)/C=C/c2ccco2)s1	94	94	4	60*
Cc1c(NC(=O)c2ccc3nsnc3c2)cccc1[N+](=O)[O-]	99	.	2	52*
CC(C)C[C@@]12C(=O)N(c3cccc(Br)c3)C(=O)N1[C@H](c1ccc(Cl)cc1)[C@@H]1C(=O)N(C3CCCCC3)C(=O)[C@@H]12	97	.	3	1
CCNC(=O)CSc1nnc(-c2cc(-c3ccc(Cl)cc3)nc3ccccc23)o1	103	88	-2	50*
CSC(=NC#N)N1CCN(c2ccc(Cl)cc2)CC1	97	107	4	73*
CCOC(=O)CN(C(=O)CCC(=O)Nc1cc(C)on1)C(C(=O)NC1CCCC1)c1cccnc1 (stereo not given)	97	98	-1	7
COc1ccc(C(=O)C[n+]2ccc3ccccc3c2C)cc1	102	.	2	59*
Cc1ccccc1C(=O)Nc1ccccc1C(=O)N/N=C\c1ccco1	96	104	-1	7
Nc1cc(=O)[nH]c(SCC(=O)Nc2ccccc2Sc2ccccc2)n1	93	101	1	2
COc1cccc(C2C3=C(CCCC3=O)Nc3nc(-c4cc(OC)c(OC)c(OC)c4)nn32)c1 (stereo not given)	97	99	1	31
